Here are results for twelve compounds from ChEMBL document CHEMBL1275272, “Synthesis, characterization and antimicrobial activity of some disubstituted 1,3,4-oxadiazoles carrying 2-(aryloxymethyl)phenyl moiety” (2010).

Common to all, as to format: functional
The test system of assay [1] is Talaromyces marneffei. The assay can be described thus: Antifungal activity against Penicillium marneffei after 16 to 18 hrs by serial dilution method. The settings on record: for MIC: Talaromyces marneffei. Summed up:
(§1)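 The test compound was dissolved in DMF and serially diluted. A standard drop of the prepared microbial culture was added to each dilution, and tubes were incubated at 37 °C for 16–18 h. MIC was taken as the highest dilution that stayed clear with no visible turbidity.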

Assay [2] has as its system Aspergillus flavus. The assay can be described thus: Antifungal activity against Aspergillus flavus after 16 to 18 hrs by serial dilution method. Conditions: for MIC: Aspergillus flavus. In a few lines:
as §1

Assay [3] has as its system Staphylococcus aureus. The assay can be described thus: Antibacterial activity against Staphylococcus aureus after 16 to 18 hrs by serial dilution method. The settings on record: for MIC: Staphylococcus aureus. Summed up: as §1
Assay [4] deals with Pseudomonas aeruginosa. The assay can be described thus: Antibacterial activity against Pseudomonas aeruginosa after 16 to 18 hrs by serial dilution method. The settings on record: for MIC: Pseudomonas aeruginosa. In a few lines:
as §1

Assay [5] concerns Klebsiella pneumoniae. The assay can be described thus: Antibacterial activity against Klebsiella pneumoniae after 16 to 18 hrs by serial dilution method. The settings on record: for MIC: Klebsiella pneumoniae.
Assay [6] relates to Escherichia coli. The assay can be described thus: Antibacterial activity against Escherichia coli after 16 to 18 hrs by serial dilution method. Conditions: for MIC: Escherichia coli. In a few lines: as §1
Assay [7] concerns Aspergillus fumigatus. The assay can be described thus: Antifungal activity against Aspergillus fumigatus after 16 to 18 hrs by serial dilution method. Conditions: for MIC: Aspergillus fumigatus.
In assay [8] the test system is Trichophyton mentagrophytes. The assay can be described thus: Antifungal activity against Trichophyton mentagrophytes after 16 to 18 hrs by serial dilution method. Conditions: for MIC: Trichophyton mentagrophytes.

In general, MIC refers to the lowest concentration that inhibits growth of the organism. A high value points to a need for much substance.

Each structure is given as a SMILES string. Converted amounts (≈) assume the structure as drawn.

Turning to `COc1cc(-c2nnc(-c3ccccc3COc3ccc(C)cc3)o2)cc(OC)c1OC`, the “inhibition zone (IZ)” value is recorded as 16 mm in assay [1]; 11 mm in assay [2]; 16 mm in assay [3]; 16 mm in assay [4]; 16 mm in assay [5]; 16 mm in assay [6]. Also, the figures for the “inhibition zone (IZ)” value in assay [7] and in assay [8] were 16 mm and 11 mm, respectively. The MIC turned out to be 6.25 µg/mL (≈ 14.5 µM) in assay [1]; 12.5 µg/mL (≈ 28.9 µM) in assay [2]; 6.25 µg/mL (≈ 14.5 µM) in assay [3]; 6.25 µg/mL (≈ 14.5 µM) in assay [4]; 6.25 µg/mL (≈ 14.5 µM) in assay [5]; 6.25 µg/mL (≈ 14.5 µM) in assay [6]. Moreover, the MIC was found to be 6.25 µg/mL (≈ 14.5 µM) in assay [7] and 12.5 µg/mL (≈ 28.9 µM) in assay [8].
Consider `COc1cc(-c2nnc(-c3ccccc3COc3ccccc3C)o2)cc(OC)c1OC`, for which the “inhibition zone (IZ)” value in assay [1], in assay [2], in assay [3], in assay [4], in assay [5] and in assay [6] was 16 mm each time. The “inhibition zone (IZ)” value in assay [7] and in assay [8] was 16 mm throughout. For the same compound, the MIC in assay [1], in assay [2], in assay [3], in assay [4], in assay [5] and in assay [6] was 6.25 µg/mL (≈ 14.5 µM) each time. Moreover, the MIC in assay [7] and in assay [8] was 6.25 µg/mL (≈ 14.5 µM) throughout.
Consider `Clc1ccc(OCc2ccccc2-c2nnc(-c3ccccc3)o2)cc1`, for which the “inhibition zone (IZ)” value in assay [1], in assay [2], in assay [3], in assay [4], in assay [5] and in assay [6] was less than 10 mm in each case. Further, the “inhibition zone (IZ)” value in assay [7] and in assay [8] was less than 10 mm each time. Also, the MIC in assay [1], in assay [2], in assay [3], in assay [4], in assay [5] and in assay [6] was 25 µg/mL (≈ 68.9 µM) in each case. In addition, the MIC in assay [7] and in assay [8] was 25 µg/mL (≈ 68.9 µM) throughout.
As for `Cc1ccc(OCc2ccccc2-c2nnc(SCc3ccccc3)o2)cc1`, the “inhibition zone (IZ)” value in assay [1], in assay [2], in assay [3], in assay [4], in assay [5] and in assay [6] was less than 10 mm throughout. The “inhibition zone (IZ)” value in assay [7] and in assay [8] was less than 10 mm throughout. Besides, the MIC in assay [1], in assay [2], in assay [3], in assay [4], in assay [5] and in assay [6] was 25 µg/mL (≈ 64.4 µM) throughout. Further, the MIC in assay [7] and in assay [8] was 25 µg/mL (≈ 64.4 µM) throughout.
For the compound `CCSc1nnc(-c2ccccc2COc2ccc(C)cc2)o1`, the “inhibition zone (IZ)” value in assay [1], in assay [2], in assay [3], in assay [4], in assay [5] and in assay [6] was less than 10 mm in each case. Moreover, the “inhibition zone (IZ)” value in assay [7] and in assay [8] was less than 10 mm each time. In addition, the MIC in assay [1], in assay [2], in assay [3], in assay [4], in assay [5] and in assay [6] was 25 µg/mL (≈ 76.6 µM) throughout. Also, the MIC in assay [7] and in assay [8] was 25 µg/mL (≈ 76.6 µM) in each case.
As for `Cc1ccc(OCc2ccccc2-c2nnc(SCc3ccc(Cl)cc3Cl)o2)cc1`, the “inhibition zone (IZ)” value in assay [1], in assay [2], in assay [3], in assay [4], in assay [5] and in assay [6] was 16 mm throughout. Also, the “inhibition zone (IZ)” value in assay [7] and in assay [8] was 16 mm in each case. Also, the minimum inhibitory concentration (MIC) in assay [1], in assay [2], in assay [3], in assay [4], in assay [5] and in assay [6] was 6.25 µg/mL (≈ 13.7 µM) throughout. In addition, the MIC in assay [7] and in assay [8] was 6.25 µg/mL (≈ 13.7 µM) throughout.
Consider `Cc1ccccc1OCc1ccccc1-c1nnc(-c2ccccc2F)o1`, for which the “inhibition zone (IZ)” value in assay [1], in assay [2], in assay [3], in assay [4], in assay [5] and in assay [6] was 16 mm throughout. In addition, the “inhibition zone (IZ)” value in assay [7] and in assay [8] was 16 mm in each case. Moreover, the MIC in assay [1], in assay [2], in assay [3], in assay [4], in assay [5] and in assay [6] was 6.25 µg/mL (≈ 17.3 µM) throughout. The MIC in assay [7] and in assay [8] was 6.25 µg/mL (≈ 17.3 µM) in each case.
Consider `Cc1cccc(CSc2nnc(-c3ccccc3COc3ccccc3C)o2)c1`, for which the “inhibition zone (IZ)” value in assay [1], in assay [2], in assay [3], in assay [4], in assay [5] and in assay [6] was 11 mm each time. The “inhibition zone (IZ)” value was 16 mm in assay [7] and 11 mm in assay [8]. The MIC in assay [1], in assay [2], in assay [3], in assay [4], in assay [5] and in assay [6] was 12.5 µg/mL (≈ 31.1 µM) throughout. Besides, the values for the MIC in assay [7] and in assay [8] were 6.25 µg/mL (≈ 15.5 µM) and 12.5 µg/mL (≈ 31.1 µM), respectively.
In the case of `Cc1ccc(OCc2ccccc2-c2nnc(-c3cccc(Br)c3)o2)cc1`, the “inhibition zone (IZ)” value in assay [1], in assay [2], in assay [3], in assay [4], in assay [5] and in assay [6] was less than 10 mm in each case. Also, the “inhibition zone (IZ)” value in assay [7] and in assay [8] was less than 10 mm each time. Further, the MIC in assay [1], in assay [2], in assay [3], in assay [4], in assay [5] and in assay [6] was 25 µg/mL (≈ 59.3 µM) each time. Besides, the MIC in assay [7] and in assay [8] was 25 µg/mL (≈ 59.3 µM) throughout.
As for `CCSc1nnc(-c2ccccc2COc2cccc(C)c2)o1`, the “inhibition zone (IZ)” value in assay [1], in assay [2], in assay [3], in assay [4], in assay [5] and in assay [6] was less than 10 mm each time. Further, the “inhibition zone (IZ)” value in assay [7] and in assay [8] was less than 10 mm throughout. The MIC in assay [1], in assay [2], in assay [3], in assay [4], in assay [5] and in assay [6] was 25 µg/mL (≈ 76.6 µM) in each case. Further, the MIC in assay [7] and in assay [8] was 25 µg/mL (≈ 76.6 µM) in each case.
In the case of `CCSc1nnc(-c2ccccc2COc2ccccc2C)o1`, the “inhibition zone (IZ)” value in assay [1], in assay [2], in assay [3], in assay [4], in assay [5] and in assay [6] was less than 10 mm each time. Besides, the “inhibition zone (IZ)” value in assay [7] and in assay [8] was less than 10 mm in each case. Moreover, the MIC in assay [1], in assay [2], in assay [3], in assay [4], in assay [5] and in assay [6] was 25 µg/mL (≈ 76.6 µM) in each case. Besides, the MIC in assay [7] and in assay [8] was 25 µg/mL (≈ 76.6 µM) in each case.
For the compound `Clc1ccc(CSc2nnc(-c3ccccc3COc3ccc(Cl)cc3)o2)cc1`, the “inhibition zone (IZ)” value in assay [1], in assay [2], in assay [3], in assay [4], in assay [5] and in assay [6] was 11 mm in each case. Moreover, the “inhibition zone (IZ)” value in assay [7] and in assay [8] was 11 mm each time. For the same compound, the MIC in assay [1], in assay [2], in assay [3], in assay [4], in assay [5] and in assay [6] was 12.5 µg/mL (≈ 28.2 µM) in each case. Besides, the MIC in assay [7] and in assay [8] was 12.5 µg/mL (≈ 28.2 µM) each time.
